Bioassay records as filed in PubChem.
NR2E3 ag-1: activates human NR2E3 receptor; actives 0.35% (n = 360,000); CHO-S Gal4-NCOR/VP16-NR2E3 two-hybrid, luciferase; AID 602229; inhibition of corepressor binding, % at 3.98 µM;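 active means inhibition above the mean of all tested compounds plus 3 SD, cut at about 70% in these data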;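 further: 0% = DMSO with NR2E3 transfected cells and 100% = cells lacking NR2E3 construct; higher means lower luciferase signal from less NR2E3 corepressor binding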
Target sequence (Q9Y5X4 whole entry, looked up, the tested form may be a part): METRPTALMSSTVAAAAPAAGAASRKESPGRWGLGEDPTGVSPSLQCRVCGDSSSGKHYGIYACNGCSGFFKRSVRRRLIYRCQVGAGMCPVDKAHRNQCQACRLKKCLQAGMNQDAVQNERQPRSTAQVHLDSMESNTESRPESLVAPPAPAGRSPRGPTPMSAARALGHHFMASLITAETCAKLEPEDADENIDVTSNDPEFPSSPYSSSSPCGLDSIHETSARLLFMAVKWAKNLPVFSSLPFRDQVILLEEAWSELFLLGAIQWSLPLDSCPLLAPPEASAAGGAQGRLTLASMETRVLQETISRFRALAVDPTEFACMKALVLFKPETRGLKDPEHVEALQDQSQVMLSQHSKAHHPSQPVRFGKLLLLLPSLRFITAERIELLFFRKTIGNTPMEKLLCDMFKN
Gli-Sufu block: antagonists of Gli-Sufu signaling; inhibition, % at 5 µM; actives 0.74% (n = 340,000); Sufu-KO-LIGHT fibroblasts, Gli luciferase reporter luminescence; AID 588413;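 active means inhibition above about 55%, limit read from the data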;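 further: 0% = DMSO-treated cells and 100% = wells with medium but no cells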
697 NFkB inh: inhibitors of the PMA/ionomycin-induced NF-kB reporter in 697 B cells; 697 B-cell NF-kB luciferase reporter, 16 h; inhibition, % at 4 µM; AID 435022; actives 0.33% (n = 330,000); in the data active means inhibition above about 35%
Jurkat NFkB inh: inhibitors of the PMA/ionomycin-induced NF-kB reporter in Jurkat cells; inhibition, % at 4 µM; PMA/ionomycin-induced NF-kB luciferase reporter, luminescence; actives 0.53% (n = 330,000); AID 435003; in the data active means inhibition above about 50%
NR2E3 ag-2: activates human photoreceptor nuclear receptor NR2E3. AID 2300. GST-NR2E3/biotin-RetCOR TR-FRET, 1536-well. Q9Y5X4. inhibition of corepressor binding, % at 4.78 µM. actives 0.12% (n = 320,000);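 active means percent inhibition above the cutoff of mean plus 3 SD of all tested compounds, set per screening campaign, cut at about 20% in these data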;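 further: 0% = DMSO wells and 100% = biotin wells as full block of FRET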
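Material: NR2E3–RetCOR corepressor complex / Amount: 1.35 nM GST-NR2E3 / Medium: Tris pH 7.5 / Compound: single nominal compound dose of 4.8 µM / Incubation: 5 h at 4 °C / Technique: TR-FRET, Eu(K)-anti-GST donor, streptavidin-D2 acceptor, ex 340, em 617/671 nm / Read-out basis: percent loss of FRET ratio relative to control wells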
GalR3 antagonist: human GalR3 antagonism; actives 0.44% (n = 360,000); HEK293 GalR3-CNG cAMP membrane potential fluorescence; galR3 body fused to GalR1 C-terminus; inhibition, % at 3 µM; O60755;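 active means inhibition above the screen-wide average plus 3 SD, cut at about 13% in these data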;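 further: forskolin and galanin both at EC90 stimulate the cells; cAMP rise reported by CNG channel membrane potential dye signal; 0% = forskolin plus galanin with DMSO and 100% = forskolin alone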
Target sequence (O60755 1-299 limits assumed): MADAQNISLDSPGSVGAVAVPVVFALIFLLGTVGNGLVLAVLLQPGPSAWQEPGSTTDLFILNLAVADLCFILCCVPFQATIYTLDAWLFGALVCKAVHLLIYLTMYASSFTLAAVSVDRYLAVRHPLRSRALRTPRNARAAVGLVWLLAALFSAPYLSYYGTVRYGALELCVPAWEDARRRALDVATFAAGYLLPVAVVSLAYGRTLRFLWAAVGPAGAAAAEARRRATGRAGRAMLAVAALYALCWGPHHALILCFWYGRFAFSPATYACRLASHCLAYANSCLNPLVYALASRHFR
GalR3 antag conf: confirmation of human galanin receptor 3 antagonists. shares compounds with GalR3 antagonist. HEK293 GalR3 CNG cAMP biosensor, membrane potential fluorescence; galR3 fused to GalR1 carboxy tail; challenged with forskolin and galanin at EC90. actives 59% (n = 1,600). AID 652245. inhibition, % at 3 µM;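 active means inhibition above the primary screen's cutoff, the mean inhibition of all screened compounds plus 3 SD, cut at about 13% in these data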;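 further: 0% = forskolin plus galanin and 100% = forskolin alone with DMSO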
CNG parental: counter-screen for GalR3 antagonists: nonspecific agonists in parental HEK-CNG cells; shares compounds with GalR3 antagonist; HEK293-CNG parental cells, cAMP membrane potential fluorescence; normalised: DMSO wells 0%, forskolin wells 100%; activation, % at 3 µM; actives 10% (n = 1,600); in the data active means activation above about 1.3%
The depositor's hits bear a star; / = no result shown. A selection: hits, their analogues and other compounds. The true share with any hit is near 1.8%.

SMILES | NR2E3 ag-1 | Gli-Sufu block | 697 NFkB inh | Jurkat NFkB inh | NR2E3 ag-2 | GalR3 antagonist | GalR3 antag conf | CNG parental
COc1cc(C2C3=C(CCCC3=O)Nc3ccc4ncccc4c32)ccc1O (stereo not drawn) | -41 | 15 | -76 | -11 | 3 | 15* | 6 | 0
O=C(O)c1cccc(CN2C(=O)c3ccccc3C2=O)c1 | 6 | 1 | 7 | 7 | 0 | 3 | / | /
CCOC(=O)CSc1nnc(CNc2ccc(Cl)cc2)n1Cc1ccccc1 | 18 | -15 | 20 | -3 | -3 | -1 | / | /
FC(F)(F)c1cccc(/C=N/NC(=S)NC2CCCCC2)c1 | -29 | 2 | -35 | -5 | 4 | 90* | 84* | 2.5*
Cc1nc(C)n(CCNS(=O)(=O)c2ccc(C)c(C)c2)n1 | -29 | 26 | 15 | 6 | 0 | 18* | -4 | 0
NC(=O)c1ncn([C@@H]2O[C@H](C(=O)Nc3ccc(Oc4ccccc4)nc3)[C@@H](O)[C@H]2O)n1 | / | / | / | / | / | -3 | / | /
Nc1[nH]c(C(=O)c2ccc(Br)cc2)c(-c2ccncc2)c1C(=O)c1ccccc1 | / | / | / | / | / | -8 | / | /
COc1cc(OC)cc(C(=O)NCC(=O)NCCN2C(=O)S/C(=C\c3ccc4c(c3)OCO4)C2=O)c1 | 0 | -5 | / | / | / | 13* | 10 | 0
O=c1cc(-c2ccccc2)nc(SCCOc2ccccc2Cl)[nH]1 | -29 | -4 | 4 | 14 | -1 | 13* | 1 | 1
COc1ccc(-n2c(SC(C)C(=O)Nc3ccc(NC(C)=O)cc3)nc3ccccc3c2=O)cc1OC (stereo not drawn) | 8 | 20 | 6 | -11 | -6 | -10 | / | /
COC(=O)C1=C(C)N(Cc2ccccc2C(F)(F)F)C(=NCc2ccc3c(c2)OCO3)NC1c1ccc(Cl)cc1 (stereo not drawn) | / | / | / | / | / | -8 | / | /
Cc1ccc(/C=C2\CCOC2=O)cc1 | -38 | -7 | -9 | 7 | 1 | -9 | / | /
CCN(CC)S(=O)(=O)c1ccc(N2CCCC2)c(NC(=O)Cc2cc(OC)c(OC)c(OC)c2)c1 | -14 | 10 | -11 | 3 | 0 | 19* | 3 | 0
OC(c1ccc(Cl)c(Cl)c1)c1ncc(-c2ccc(Cl)cc2)[nH]1 (stereo not drawn) | 43 | / | / | / | / | -5 | / | /
CCOc1ncccc1C(=O)OCC(=O)c1ccccc1Br | -22 | 3 | -24 | 0 | 2 | 16* | -3 | 0
C=CCCC(=O)N1CCCC(C(=O)c2cccc(OC)c2)C1 (stereo not drawn) | -35 | 0 | -23 | -9 | 4 | -8 | / | /
COc1ccc(NC(=S)Nc2cc(C)cc(C)n2)cc1OC | -7 | -17 | -33 | -16 | 2 | 3 | / | /
CCOC(=O)c1ccc(NC(=O)Nc2nncs2)cc1 | -36 | / | / | / | / | 14* | 20* | 1.4*
COc1ccc(-n2ncc(C(C)NS(=O)(=O)c3cc(F)ccc3C)c2C)cc1 (stereo not drawn) | -20 | 3 | -4 | 8 | / | -3 | / | /
CC(=O)c1c(C)[nH]c(C(=O)OCC(=O)Nc2cc(Cl)ccc2[N+](=O)[O-])c1C | -11 | 5 | -11 | 5 | 3 | 93* | 50* | -1
OCCC1CN(Cc2cnc(-c3ccc(Cl)cc3)nc2)CCN1C1CCCCC1 (stereo not drawn) | -3 | 7 | -30 | 34 | 3 | 83* | 13* | 0
O=C(NNC(=S)NC(=O)c1ccccc1[N+](=O)[O-])c1ccccc1O | -2 | 19 | 7 | -17 | 1 | 31* | -4 | 0
C/C(=N\O)c1ccco1 | -13 | -2 | 4 | 11 | 2 | / | 3 | 0
Cc1cc(-c2cn3ccccc3n2)c(C)n1-c1ccccc1 | -97 | -14 | -27 | 10 | 4 | 13* | 4 | 0
CCCN1CCC(NCc2cn(C)nc2-c2ccc(Oc3ccccc3)cc2)CC1 | 11 | 11 | -10 | -4 | 1 | -5 | / | /
SMILES | NR2E3 ag-1 | Gli-Sufu block | 697 NFkB inh | Jurkat NFkB inh | NR2E3 ag-2 | GalR3 antagonist | GalR3 antag conf | CNG parental
CCCCN(Cc1cccs1)S(=O)(=O)c1ccc(-c2ccc(=O)[nH]n2)s1 | 0 | 4 | -5 | 25 | 1 | 22* | 24* | 0
CC(=NNc1cc(C)c2ccccc2n1)c1ccccn1 | / | / | / | / | / | -9 | / | /
O=C1NC(=Nc2ccccc2)S/C1=C\c1cccnc1 | 0 | 2 | 12 | 17 | 0 | 2 | / | /
CCc1cc2c(nc1CC)CCCN2CCOC | / | / | / | / | / | 2 | / | /
COc1ccc(C2=Nn3c(nnc3-c3ccccc3OC)SC2)cc1OC | 32 | 47 | / | / | -2 | 38* | 46* | 1.5*
Nc1c(N2CCCC2)cc(Cl)c2nonc12 | -5 | 8 | 9 | 12 | 1 | / | / | /
CCOc1ccc(-n2c(SCc3ccc([N+](=O)[O-])cc3)nnc2-c2ccccc2)cc1 | -13 | 16 | -34 | -18 | 1 | 70* | 72* | 1.3*
COc1ccc(O)c(C(=O)c2cnc3nc4ccccc4n3c2)c1 | -69 | / | / | / | 1 | 22* | 18* | 1
N#CC(C#N)C(c1ccsc1)c1c(-c2ccccc2)[nH][nH]c1=O (stereo not drawn) | 8 | 7 | 23 | 8 | -2 | 14* | 17* | 2.8*
Cc1cc2c(nc1C)CCCN2Cc1ccccn1 | / | / | / | / | / | -8 | / | /
CC(CCc1ccccc1)NC(=O)C1CCC1 (stereo not drawn) | 1 | 5 | 12 | 2 | 1 | -4 | / | /
Cc1ccc(CNC(=O)c2ccc(Cl)c(S(=O)(=O)N3CCCCC3)c2)cc1 | 28 | 1 | 17 | -7 | 1 | -1 | / | /
COC(=O)C1=C(C)N(Cc2ccccc2C(F)(F)F)C(=NCC2CC2)NC1c1ccc(C(F)(F)F)cc1 (stereo not drawn) | / | / | / | / | / | -4 | / | /
Cc1nc2scc(-c3ccccc3)c2c(=O)n1N=C1C=CC(=O)C=C1 | / | 20 | -9 | 14 | / | 15* | 24* | 0
CCOc1cc2c(cc1OC)C(NC(=O)c1ccco1)CC2=O (stereo not drawn) | -15 | 24 | -7 | -25 | 2 | 17* | -1 | 0
